Screening data as filed in PubChem BioAssay.
A selection: hits, their analogues and other compounds. The true share with any hit is near 2.9%.
NALP1 inh – NALP1 inflammasome inhibitors in reconstituted yeast, colorimetric, S. cerevisiae, triplicate retest; S. cerevisiae NALP1/ASC/caspase-1 growth, X-gal OD620, 72 h; inhibition, % at 10 µM; 280,000 compounds, 0.61% hits; in the data active = inhibition mostly above about 24%, no sharp cut-off; inactive = mostly below about 32%
SUMO Mot1 rescue – yeast Mot1-301 growth rescue at high temperature, primary screen, SUMOylation pathway inhibitor project, S. cerevisiae, ATP luminescence, 38.5C. S. cerevisiae Mot1-301 growth rescue; percent above DMSO median, 100 means doubled. growth rescue, % at 18.8 µM. 320,000 compounds, 1% hits. AID 2716, 2010;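 active = every valid replicate shows activation above 250% relative to neutral control wells; inactive = the rest, any valid replicate at or below 250%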;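 note: OY570 slx delta 5 strain wells were the positive control but not used for scaling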
DNA FID counter – compounds displacing fluorescent DNA intercalator, primary screen, artefact control for HCV NS3 helicase inhibitor project, biochemical, FID fluorescence. DNA fluorescent intercalator displacement. inhibition, % at 7.9 µM. 290,000 compounds, 0.17% hits; in the data active = inhibition above about 37%;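 note: 0% = vehicle and 100% = reference compound; higher means more ethidium bromide displaced from hairpin DNA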
VIM-2 inhibitor – VIM-2 metallo-beta-lactamase inhibitors, primary screen, biochemical, epi-absorbance readout, Pseudomonas aeruginosa enzyme; purified VIM-2, nitrocefin hydrolysis, epi-absorbance fluorescence; inhibition, % at 5.6 µM; 290,000 compounds, 0.89% hits;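 active = inhibition above the mean of all tested compounds plus 3 SD, cutoff set per screening run, cut at about 7.5% in these data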;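 note: red hydrolysis product quenches plate fluorescence so inhibitors raise well fluorescence; 0% = enzyme with DMSO and 100% = DMSO without enzyme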
IMP-1 inh-1 – IMP-1 metallo-beta-lactamase inhibitors, primary screen, biochemical, epi-absorbance readout, Pseudomonas aeruginosa enzyme; 290,000 compounds, 0.45% hits; inhibition, % at 5.6 µM; metallo-beta-lactamase IMP-1 (Pseudomonas aeruginosa); purified IMP-1, nitrocefin hydrolysis, epi-absorbance fluorescence;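 active = inhibition above the mean plus 3 SD of all compounds in the same screening run, cut at about 4.5% in these data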;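 note: 0% = IMP-1 with DMSO and 100% = DMSO wells lacking enzyme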
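System: purified IMP-1; amount: IMP-1 0.2 nM before substrate addition; compound: single dose, 5.6 µM; times: 25 °C, 15 min preincubation, 25 min reaction; signal: Epi-absorbance via hydrolysed-nitrocefin quenching of white-plate fluorescence, 480/530 nm, EDTA stop; benchmarks: DMSO with and without IMP-1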
SUMO HTRF inh – inhibitors of in vitro SUMOylation cascade, primary screen, biochemical, HTRF, uHTS | SUMO-conjugating enzyme UBC9 (Homo sapiens), P63279 | HTRF SUMOylation assay, SAE1/SAE2 + UBC9 | inhibition, % at 35 µM | 290,000 compounds, 0.36% hits; in the data active = inhibition above about 50%, passing the limit was not always enough
Target sequence (P63279 whole entry, looked up): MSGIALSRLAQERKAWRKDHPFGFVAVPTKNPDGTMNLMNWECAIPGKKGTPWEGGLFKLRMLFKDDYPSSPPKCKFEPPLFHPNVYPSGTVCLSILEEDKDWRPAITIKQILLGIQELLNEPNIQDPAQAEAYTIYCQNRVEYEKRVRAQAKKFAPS
IMP-1 inh-2 – IMP-1 metallo-beta-lactamase inhibitors, confirmation, selectivity assay for selective VIM-2 inhibitor project, biochemical, epi-absorbance readout, triplicate; shares compounds with VIM-2 inhibitor; purified IMP-1, nitrocefin hydrolysis, epi-absorbance fluorescence; inhibition, % at 5.6 µM; 1,300 tested, under 10 active; AID 1856, 2009; call rule not given here;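 note: 0% = enzyme with vehicle and 100% = vehicle without enzyme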
VIM-2 FRET ctr – VIM-2 inhibitors in FRET format, confirmation, artefact control for selective VIM-2 inhibitor project, biochemical, epi-absorbance artifact exclusion; inhibition, % at 5.6 µM; shares compounds with VIM-2 inhibitor; 1,300 compounds, 23% hits; purified VIM-2, CCF2 FRET substrate hydrolysis;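 active = inhibition above the mean of all tested compounds plus 3 SD, cut at about 19% in these data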;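 note: 0% = VIM-2 plus DMSO and 100% = no enzyme wells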
TEM-1 inh – TEM-1 serine beta-lactamase inhibitors, counter-screen for VIM-2 inhibitor project, biochemical, epi-absorbance, HTS; shares compounds with VIM-2 inhibitor; Purified TEM-1, nitrocefin hydrolysis, epi-absorbance fluorescence; inhibition, % at 5.6 µM; 1,300 compounds, 3% hits; AID 1866, 2009;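 active = inhibition above that campaign's mean inhibition plus 3 SD, cut at about 0.46% in these data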;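 note: 0% = TEM-1 with DMSO and 100% = TEM-1 with 100 µM potassium clavulanate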
Target sequence (P62593 whole entry, looked up): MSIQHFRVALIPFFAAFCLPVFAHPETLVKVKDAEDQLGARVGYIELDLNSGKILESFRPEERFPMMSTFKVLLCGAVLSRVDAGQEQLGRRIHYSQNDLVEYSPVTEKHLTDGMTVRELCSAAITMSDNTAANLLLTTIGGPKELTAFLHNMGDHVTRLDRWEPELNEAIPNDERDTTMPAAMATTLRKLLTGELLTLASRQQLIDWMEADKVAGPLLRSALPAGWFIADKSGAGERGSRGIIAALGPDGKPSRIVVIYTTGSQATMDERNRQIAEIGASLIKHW
VIM-2 inh conf – VIM-2 metallo-beta-lactamase inhibitors, confirmation, biochemical, epi-absorbance, hits shared with IMP-1 screen; shares compounds with VIM-2 inhibitor; purified VIM-2, nitrocefin hydrolysis; inhibition, % at 5.6 µM; 1,300 compounds, 96% hits;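 active = inhibition of the VIM-2 beta-lactamase enzyme above about 11% from the earlier first-round screen, limit read from the data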;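 note: 0% = VIM-2 with DMSO and 100% = buffer wells without enzyme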
* = called active by the depositor; nt = not tested or not shown.

SMILES	NALP1 inh	SUMO Mot1 rescue	DNA FID counter	VIM-2 inhibitor	IMP-1 inh-1	SUMO HTRF inh	IMP-1 inh-2	VIM-2 FRET ctr	TEM-1 inh	VIM-2 inh conf
CCCCn1c(-c2sccc2C)n[nH]c1=S	-11	-3	-4	39*	-2	-6	-2	67*	-8	50*
CC(=O)Nc1ccc(C(=O)Nc2cc(C(F)(F)F)ccc2-n2cnc3ccccc32)cc1	18	65	-15	-4	-1	-8	nt	nt	nt	nt
CN1CCN(C(=O)CSc2nc(-c3cccs3)ccc2C#N)CC1	nt	13	3	28*	-2	8	-3	4	-7	50*
O=[N+]([O-])c1ccc(Cl)c(-c2ccc(/C=N/c3c(-c4ccco4)nc4ccccn34)o2)c1	4	11	8	-2	-2	12	nt	nt	nt	nt
CN(C)CCNC(=O)c1ccc(-c2nn(C)c(=O)c3ccccc23)cc1	1	6	1	32*	-3	24	-3	-1	-5	50*
CC(C)(C)c1ccc(COc2ccsc2C(=O)O)cc1	-14	-2	-30	20*	-4	18	-3	48*	-4	29*
COc1ccc(Nc2ncnc3ccccc23)c(OC)c1	2	-6	-9	-5	-2	-21	nt	nt	nt	nt
O=C(NCc1cccc(Cl)c1)c1cccc(OC2CCN(C(=O)C3CC3)CC2)c1	27	-9	-40	25*	-2	9	-2	-3	-2	4
Cc1ccc2oc(=O)c3cc(C(=O)NCCCN4C(C)CCCC4C)sc3c2c1 (centres undefined)	8	5	20	12*	1	-1	-3	3	-10	17*
O=c1c(-c2n[nH]c(=S)n2-c2ccccc2)cccn1Cc1cccc(Cl)c1	-3	20	-27	25*	-4	6	-3	48*	-9	31*
CSc1nc(NCCCN(C)C)c2c3c(sc2n1)CN(C)CC3	4	-1	42*	25*	-3	9	-2	1	-5	37*
COc1ccc(C2C(C(=O)c3ccco3)=C(O)C(=O)N2c2nnc(C)s2)cc1 (centres undefined)	0	163	-9	5	4	19	nt	nt	nt	nt
CC1(C2CC2)NC(=O)N(CC(=O)N2CCN(c3cccc(C(F)(F)F)c3)CC2)C1=O (centres undefined)	nt	-18	nt	nt	nt	nt	nt	nt	nt	nt
COc1ccccc1Nc1nnc(SCc2cc(=O)n3ccsc3n2)s1	3	-15	-17	13*	1	1	1	14	3.0*	12*
COc1ccc(/C(O)=C2\C(=O)C(=O)N(Cc3ccco3)C2c2cc(OC)ccc2OC)cc1 (centres undefined)	12	163	-42	12*	-3	20	-4	35*	-6	26*
COc1ccc(-c2cc(C(F)(F)F)n3nc(C(=O)N4CCN5CCCC5C4)cc3n2)cc1OC (centres undefined)	12	-1	-7	26*	-1	10	-3	0	-6	40*
COc1ccc(/C=C2\SC(=Nc3ccccc3)NC2=O)cc1	10	130	-9	-2	0	7	nt	nt	nt	nt
O=C(/C=C/c1ccccc1)CC(=O)c1ccccc1O	1	8	-6	-2	-2	13	nt	nt	nt	nt
CCC(=O)NC(Nc1ccccn1)(C(=O)OC)C(F)(F)F (centres undefined)	34	14	4	-2	-2	1	nt	nt	nt	nt
Cc1nn2c(N3CCN(CCO)CC3)c3c(nc2c1-c1ccccc1)CCCC3	2	7	9	37*	-3	1	-4	-4	-7	59*
S=c1[nH]nc(-c2ccco2)n1Cc1ccccc1	-7	3	-11	26*	1	7	-3	59*	-8	40*
C=CCc1cc(Cl)ccc1OCCNCCOC	27	-5	17	-3	-2	4	nt	nt	nt	nt
COc1cc(/C=C2/C(=O)NN(c3ccc(F)cc3)C2=O)cc(Cl)c1O	20	-1	-10	-6	-7	-16	nt	nt	nt	nt
Cn1c(C(=O)NCCCN2CCOCC2)cc2c(=O)n(C)c3ccccc3c21	18	-7	5	18*	-3	6	-3	-2	-4	28*
COC(=O)C(NC(C)=O)(Nc1nc2ccc(C)cc2s1)C(F)(F)F (centres undefined)	6	309	-3	0	-2	9	nt	nt	nt	nt
SMILES	NALP1 inh	SUMO Mot1 rescue	DNA FID counter	VIM-2 inhibitor	IMP-1 inh-1	SUMO HTRF inh	IMP-1 inh-2	VIM-2 FRET ctr	TEM-1 inh	VIM-2 inh conf
Cn1c(C2=C(O)CN(c3ccccc3)C2=N)nc2ccccc21	-16	-1	-14	1	-1	-4	nt	nt	nt	nt
CC(Sc1n[nH]c(-c2ccccc2F)n1)C(=O)Nc1ccc(S(N)(=O)=O)cc1 (centres undefined)	nt	92	nt	nt	nt	nt	nt	nt	nt	nt
CCCCOC(=O)n1c(SCC(=O)N(CC)CC)nc2ccccc21	1	9	-30	-8	-5	-5	nt	nt	nt	nt
CC1(C)CC(=O)C2=C(C1)NC(SCC(=O)Nc1ccccc1)=C(C#N)C2c1ccco1 (centres undefined)	4	19	-15	-3	-7	9	nt	nt	nt	nt
COC(=O)c1nc2cc(C)ccn2c1F	16	3	6	1	-1	16	nt	nt	nt	nt
CN(c1ccc(C(=O)NCC2CCCO2)cc1)S(=O)(=O)c1ccccc1 (centres undefined)	-4	-7	-11	-2	-3	-9	nt	nt	nt	nt
Cc1ccc(-c2c(C(=O)O)c(C(=O)O)c3n2CSC3)cc1	6	-5	-20	34*	3	-5	2	52*	-6	37*
O=C(COc1ccc2c3c(c(=O)oc2c1)CCCC3)NCCCn1ccnc1	0	-6	2	30*	-1	18	-1	-5	1.4*	41*
CSc1sc(C(=O)NC(=O)NCc2ccncc2)c(C)c1-c1ccon1	4	5	-25	32*	-2	5	-3	-7	-6	42*
Cc1ccc(S(=O)(=O)CCC(=O)OCC(=O)Nc2cc(S(=O)(=O)N3CCOCC3)ccc2C)cc1	nt	26	nt	nt	nt	nt	nt	nt	nt	nt
CC1=NN(C(=O)Cn2nc([N+](=O)[O-])cc2C)C(O)(C(F)(F)F)C1 (centres undefined)	23	18	0	-1	-3	12	nt	nt	nt	nt
